For test [1], the target named is Tyrosine-protein kinase ABL1 (Homo sapiens, UniProt P00519). Put plainly: Inhibition of ABL ACT labeling site in human A-375 cells at 5 uM by KiNativ Profiling analysis relative to control. The test is classed as cell-based. In a few lines: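 Intact A375 melanoma cells were treated with compound at 5 or 0.5 μM, then lysed. Lysate kinases were labeled with a lysine-reactive ATP or ADP-biotin probe (KiNativ). Inhibition is read as protection of each kinase labeling site from probe labeling.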

For test [2], the target named is Mitogen-activated protein kinase 8 (Homo sapiens, UniProt P45983). Put plainly: Inhibition of JNK1 Lys2 labeling site in human A-375 cells at 0.05 uM by KiNativ Profiling analysis relative to control. It counts as cell-based.
For test [3], the target named is Mitogen-activated protein kinase 14 (Homo sapiens, UniProt Q16539). Put plainly: Inhibition of p38 alpha Lys2 labeling site in human A-375 cells at 0.05 uM by KiNativ Profiling analysis relative to control. It counts as cell-based.
Test [4] in a line: Inhibition of p70S6K ATP Loop labeling site harbouring DLKPENIMLNHQGHVK in human A-375 cells at 0.05 uM by KiNativ Profiling analysis relative to control. Particulars: condition cancer.
Test [5] concerns the target Cyclin-dependent kinase 1 (Homo sapiens) (UniProt P06493). The test is described as follows: Inhibition of CDC2 Lys2 labeling site harbouring DLKPQNLLIDDKGTIK in human A-375 cells at 0.5 uM by KiNativ Profiling analysis relative to control. The test is classed as cell-based. In a few lines: (§1)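 Live A375 melanoma cells were treated with compound at 5 or 0.5 μM. The cells were then lysed, and the lysates were labeled with a lysine-reactive ATP or ADP-biotin acyl probe (KiNativ). Inhibition is the compound's protection of each kinase labeling-site peptide from probe labeling, relative to untreated control.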

In test [6] the target is Serine/threonine-protein kinase 26 (Homo sapiens) (UniProt Q9P289). Put plainly: Inhibition of MST4 Lys2 labeling site in human A-375 cells at 5 uM by KiNativ Profiling analysis relative to control. It counts as cell-based.
Test [7] deals with Serine/threonine-protein kinase 25 (Homo sapiens) (UniProt O00506). The test is described as follows: Inhibition of YSK1 ACT labeling site in human A-375 cells at 0.05 uM by KiNativ Profiling analysis relative to control. It counts as cell-based.
For test [8], the target named is Phosphatidylinositol 4,5-bisphosphate 3-kinase catalytic subunit beta isoform (Homo sapiens) (UniProt P42338). The test is described as follows: Inhibition of PIK3CB ATP labeling site in human A-375 cells at 0.5 uM by KiNativ Profiling analysis relative to control. It counts as cell-based.
Test [9] deals with Tyrosine-protein kinase Fer (Homo sapiens, UniProt P16591). The test is described as follows: Inhibition of FER Lys1 labeling site harbouring DKTSVAVKTCKEDLPQELK in human A-375 cells at 0.5 uM by KiNativ Profiling analysis relative to control. The test is classed as cell-based.
Test [10] addresses Casein kinase II subunit alpha (Homo sapiens) (UniProt P68400). The test is described as follows: Inhibition of CK2a1 Protein Kinase Domain in human A-375 cells at 0.5 uM by KiNativ Profiling analysis relative to control. It counts as cell-based. In a few lines:
as §1

Test [11] concerns the target Serine/threonine-protein kinase WNK2 (Homo sapiens) (UniProt Q9Y3S1). Put plainly: Inhibition of Wnk2 ACT labeling site in human A-375 cells at 0.05 uM by KiNativ Profiling analysis relative to control. It counts as cell-based.
Test [12] deals with Serine/threonine-protein kinase MARK2 (Homo sapiens) (UniProt Q7KZI7). Put plainly: Inhibition of MARK2 Lys2 labeling site harbouring FIVHRDLKAENLLLDADMNIK in human A-375 cells at 5 uM by KiNativ Profiling analysis relative to control. It counts as cell-based.
Test [13] has as its target Proto-oncogene tyrosine-protein kinase Src (Homo sapiens, UniProt P12931). Put plainly: Inhibition of SRC Lys1 labeling site in human A-375 cells at 5 uM by KiNativ Profiling analysis relative to control. It counts as cell-based.
For test [14], the target named is T1, Serine/threonine-protein kinase Chk1 (Homo sapiens) (UniProt O14757).
T1 sequence (whole entry): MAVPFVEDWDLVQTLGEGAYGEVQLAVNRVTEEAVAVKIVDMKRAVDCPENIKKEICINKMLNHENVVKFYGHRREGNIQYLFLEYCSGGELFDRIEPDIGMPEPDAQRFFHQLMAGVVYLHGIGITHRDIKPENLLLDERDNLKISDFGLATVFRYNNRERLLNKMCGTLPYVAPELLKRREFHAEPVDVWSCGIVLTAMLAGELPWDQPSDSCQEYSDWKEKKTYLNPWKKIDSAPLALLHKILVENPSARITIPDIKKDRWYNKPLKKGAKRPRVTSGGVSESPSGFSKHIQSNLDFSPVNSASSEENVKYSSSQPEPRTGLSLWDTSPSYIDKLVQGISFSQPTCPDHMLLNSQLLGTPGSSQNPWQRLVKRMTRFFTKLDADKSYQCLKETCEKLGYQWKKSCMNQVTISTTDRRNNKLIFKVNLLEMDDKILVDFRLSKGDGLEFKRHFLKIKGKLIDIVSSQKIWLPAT
The test is described as follows: Inhibition of CHK1 Lys2 labeling site harbouring DIKPENLLLDERDNLK in human A-375 cells at 0.05 uM by KiNativ Profiling analysis relative to control. It counts as cell-based.

Test [15] addresses T2, Serine/threonine-protein kinase 3 (Homo sapiens) (UniProt Q13188).
T2 sequence (whole entry): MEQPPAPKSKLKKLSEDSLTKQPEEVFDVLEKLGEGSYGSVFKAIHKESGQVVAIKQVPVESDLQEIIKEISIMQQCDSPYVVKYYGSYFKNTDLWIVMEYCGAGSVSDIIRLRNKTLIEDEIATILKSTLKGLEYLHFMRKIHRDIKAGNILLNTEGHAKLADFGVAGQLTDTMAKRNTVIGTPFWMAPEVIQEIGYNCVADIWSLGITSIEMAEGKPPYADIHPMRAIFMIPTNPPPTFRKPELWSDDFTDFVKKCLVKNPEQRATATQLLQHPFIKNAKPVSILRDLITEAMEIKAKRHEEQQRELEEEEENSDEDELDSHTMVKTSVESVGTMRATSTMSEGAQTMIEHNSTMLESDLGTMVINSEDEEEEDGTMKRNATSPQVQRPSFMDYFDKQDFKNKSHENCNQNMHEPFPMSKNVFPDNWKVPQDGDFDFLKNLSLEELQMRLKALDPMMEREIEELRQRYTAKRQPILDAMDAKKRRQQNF
Put plainly: Inhibition of MST2 Lys2 labeling site harbouring DIKAGNILLNTEGHAK in human A-375 cells at 0.05 uM by KiNativ Profiling analysis relative to control. It counts as cell-based.

The target in test [16] is Cyclin-dependent kinase 18 (Homo sapiens) (UniProt Q07002). The test is described as follows: Inhibition of PCTAIRE3 Lys1 labeling site harbouringSKLTENLVALKEIR in human A-375 cells at 0.05 uM by KiNativ Profiling analysis relative to control. The test is classed as cell-based.
Test [17] deals with Ribosomal protein S6 kinase alpha-2 (Homo sapiens) (UniProt Q15349). Put plainly: Inhibition of RSK3 Protein Kinase Domain in human A-375 cells at 0.05 uM by KiNativ Profiling analysis relative to control. It counts as cell-based.
Test [18] is described as follows: Inhibition of KHS1 Lys1 labeling site in human A-375 cells at 0.05 uM by KiNativ Profiling analysis relative to control. Particulars: condition cancer.

We go through two compounds from ChEMBL document CHEMBL5696442, “Discovery of type II inhibitors of TGFβ-activated kinase 1 (TAK1) and mitogen-activated protein kinase kinase kinase kinase 2 (MAP4K2)” (J Med Chem, 2015).

Cyclin-dependent kinase 18 (Homo sapiens), sequence (Q07002 whole entry, the tested form may be a part): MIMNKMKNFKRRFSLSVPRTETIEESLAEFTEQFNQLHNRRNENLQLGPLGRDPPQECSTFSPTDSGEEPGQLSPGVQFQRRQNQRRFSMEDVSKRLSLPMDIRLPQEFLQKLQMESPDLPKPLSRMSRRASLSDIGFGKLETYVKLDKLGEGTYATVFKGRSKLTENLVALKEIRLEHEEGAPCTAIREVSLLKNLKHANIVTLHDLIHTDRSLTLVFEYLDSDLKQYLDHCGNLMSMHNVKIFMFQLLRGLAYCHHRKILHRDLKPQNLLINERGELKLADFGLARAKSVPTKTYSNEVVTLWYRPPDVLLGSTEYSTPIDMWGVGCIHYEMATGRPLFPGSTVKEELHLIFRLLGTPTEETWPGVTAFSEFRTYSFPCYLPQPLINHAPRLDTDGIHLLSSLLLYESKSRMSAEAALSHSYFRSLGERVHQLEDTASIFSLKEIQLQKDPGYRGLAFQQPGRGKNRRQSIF
Serine/threonine-protein kinase 25 (Homo sapiens), sequence (O00506 whole entry, looked up, canonical isoform): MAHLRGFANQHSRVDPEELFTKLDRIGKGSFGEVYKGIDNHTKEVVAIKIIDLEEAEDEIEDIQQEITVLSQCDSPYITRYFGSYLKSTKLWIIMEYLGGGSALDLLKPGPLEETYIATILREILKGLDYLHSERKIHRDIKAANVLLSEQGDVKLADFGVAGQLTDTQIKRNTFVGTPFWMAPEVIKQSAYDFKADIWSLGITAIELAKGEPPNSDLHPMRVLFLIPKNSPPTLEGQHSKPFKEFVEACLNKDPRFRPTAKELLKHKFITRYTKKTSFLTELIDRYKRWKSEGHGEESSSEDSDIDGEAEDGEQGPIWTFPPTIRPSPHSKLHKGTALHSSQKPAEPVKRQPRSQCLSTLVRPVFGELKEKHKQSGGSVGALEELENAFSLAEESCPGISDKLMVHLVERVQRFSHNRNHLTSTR
Casein kinase II subunit alpha (Homo sapiens), sequence (P68400 whole entry, looked up, the tested form may be a part): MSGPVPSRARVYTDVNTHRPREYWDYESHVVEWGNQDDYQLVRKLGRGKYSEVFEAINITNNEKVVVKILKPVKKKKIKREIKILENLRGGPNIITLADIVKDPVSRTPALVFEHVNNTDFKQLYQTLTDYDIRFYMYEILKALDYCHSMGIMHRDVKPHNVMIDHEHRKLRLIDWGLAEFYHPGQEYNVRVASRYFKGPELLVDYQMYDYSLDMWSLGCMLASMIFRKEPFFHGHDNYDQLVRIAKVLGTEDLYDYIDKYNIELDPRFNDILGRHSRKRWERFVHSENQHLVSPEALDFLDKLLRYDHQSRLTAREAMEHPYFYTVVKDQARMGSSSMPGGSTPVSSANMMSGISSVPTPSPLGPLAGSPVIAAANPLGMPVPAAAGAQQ
Cyclin-dependent kinase 1 (Homo sapiens), sequence (P06493 whole entry, looked up): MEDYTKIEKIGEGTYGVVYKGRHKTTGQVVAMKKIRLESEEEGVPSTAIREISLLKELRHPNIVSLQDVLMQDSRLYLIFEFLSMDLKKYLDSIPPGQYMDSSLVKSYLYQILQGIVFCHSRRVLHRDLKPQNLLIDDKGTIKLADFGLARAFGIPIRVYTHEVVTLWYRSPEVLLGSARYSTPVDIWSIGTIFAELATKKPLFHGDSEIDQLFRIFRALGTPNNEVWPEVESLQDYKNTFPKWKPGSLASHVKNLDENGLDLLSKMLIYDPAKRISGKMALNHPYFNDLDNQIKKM
Phosphatidylinositol 4,5-bisphosphate 3-kinase catalytic subunit beta isoform (Homo sapiens), sequence (P42338 whole entry, looked up, canonical isoform): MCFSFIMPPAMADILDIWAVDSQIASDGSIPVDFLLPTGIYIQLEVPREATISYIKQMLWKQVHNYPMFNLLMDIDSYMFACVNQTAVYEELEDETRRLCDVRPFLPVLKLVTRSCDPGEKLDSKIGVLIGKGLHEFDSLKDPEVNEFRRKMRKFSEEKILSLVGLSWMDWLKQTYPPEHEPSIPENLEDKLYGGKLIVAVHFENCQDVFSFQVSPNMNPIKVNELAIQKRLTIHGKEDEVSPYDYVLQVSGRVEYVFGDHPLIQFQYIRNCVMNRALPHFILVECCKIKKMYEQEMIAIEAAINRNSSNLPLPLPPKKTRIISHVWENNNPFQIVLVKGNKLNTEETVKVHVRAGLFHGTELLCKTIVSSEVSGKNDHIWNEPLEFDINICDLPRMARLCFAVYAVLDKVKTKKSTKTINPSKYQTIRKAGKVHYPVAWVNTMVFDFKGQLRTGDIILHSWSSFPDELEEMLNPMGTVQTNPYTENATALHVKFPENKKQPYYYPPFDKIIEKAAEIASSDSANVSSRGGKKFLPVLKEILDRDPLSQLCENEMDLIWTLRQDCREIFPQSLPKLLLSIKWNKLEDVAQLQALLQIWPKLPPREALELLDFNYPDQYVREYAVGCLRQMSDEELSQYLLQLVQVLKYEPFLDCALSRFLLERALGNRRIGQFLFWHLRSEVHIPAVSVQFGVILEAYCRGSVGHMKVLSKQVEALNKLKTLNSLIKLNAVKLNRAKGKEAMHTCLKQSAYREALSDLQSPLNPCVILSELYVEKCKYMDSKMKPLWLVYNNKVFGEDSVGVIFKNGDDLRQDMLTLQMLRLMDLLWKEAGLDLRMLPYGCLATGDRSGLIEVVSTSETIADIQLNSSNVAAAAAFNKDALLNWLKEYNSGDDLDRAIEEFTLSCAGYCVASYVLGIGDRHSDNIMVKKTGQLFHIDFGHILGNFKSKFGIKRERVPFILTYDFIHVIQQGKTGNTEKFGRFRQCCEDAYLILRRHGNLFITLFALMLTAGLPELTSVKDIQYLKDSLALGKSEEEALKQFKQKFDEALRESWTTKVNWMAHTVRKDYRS
Tyrosine-protein kinase ABL1, sequence (P00519 whole entry): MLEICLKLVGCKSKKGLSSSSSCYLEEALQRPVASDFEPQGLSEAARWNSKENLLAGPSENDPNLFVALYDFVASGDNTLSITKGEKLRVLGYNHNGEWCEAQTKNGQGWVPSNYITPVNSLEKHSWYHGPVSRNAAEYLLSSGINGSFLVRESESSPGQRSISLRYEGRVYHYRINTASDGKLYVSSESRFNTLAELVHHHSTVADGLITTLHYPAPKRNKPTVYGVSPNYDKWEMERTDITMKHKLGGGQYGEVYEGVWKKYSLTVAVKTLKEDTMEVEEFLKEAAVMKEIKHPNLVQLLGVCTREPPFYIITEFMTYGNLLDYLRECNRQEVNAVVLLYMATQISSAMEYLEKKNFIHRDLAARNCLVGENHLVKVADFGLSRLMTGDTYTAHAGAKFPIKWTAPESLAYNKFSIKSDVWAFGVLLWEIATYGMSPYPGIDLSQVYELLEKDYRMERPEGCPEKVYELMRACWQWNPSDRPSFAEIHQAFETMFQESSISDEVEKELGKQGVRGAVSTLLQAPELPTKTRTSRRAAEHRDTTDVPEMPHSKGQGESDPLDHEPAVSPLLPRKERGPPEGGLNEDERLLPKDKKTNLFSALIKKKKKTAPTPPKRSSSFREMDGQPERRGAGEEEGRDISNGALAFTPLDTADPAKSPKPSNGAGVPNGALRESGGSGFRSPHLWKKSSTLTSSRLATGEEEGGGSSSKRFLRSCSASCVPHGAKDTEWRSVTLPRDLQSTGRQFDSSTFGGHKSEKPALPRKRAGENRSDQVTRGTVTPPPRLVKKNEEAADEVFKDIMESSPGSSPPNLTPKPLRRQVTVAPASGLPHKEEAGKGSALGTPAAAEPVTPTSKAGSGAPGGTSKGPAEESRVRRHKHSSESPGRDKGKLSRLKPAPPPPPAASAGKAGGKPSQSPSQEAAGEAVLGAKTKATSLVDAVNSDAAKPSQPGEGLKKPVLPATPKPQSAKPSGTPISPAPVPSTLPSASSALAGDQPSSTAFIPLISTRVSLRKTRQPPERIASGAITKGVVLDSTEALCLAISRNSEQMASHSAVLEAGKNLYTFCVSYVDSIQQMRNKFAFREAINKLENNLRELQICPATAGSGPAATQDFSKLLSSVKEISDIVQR
Mitogen-activated protein kinase 8, sequence (P45983 whole entry): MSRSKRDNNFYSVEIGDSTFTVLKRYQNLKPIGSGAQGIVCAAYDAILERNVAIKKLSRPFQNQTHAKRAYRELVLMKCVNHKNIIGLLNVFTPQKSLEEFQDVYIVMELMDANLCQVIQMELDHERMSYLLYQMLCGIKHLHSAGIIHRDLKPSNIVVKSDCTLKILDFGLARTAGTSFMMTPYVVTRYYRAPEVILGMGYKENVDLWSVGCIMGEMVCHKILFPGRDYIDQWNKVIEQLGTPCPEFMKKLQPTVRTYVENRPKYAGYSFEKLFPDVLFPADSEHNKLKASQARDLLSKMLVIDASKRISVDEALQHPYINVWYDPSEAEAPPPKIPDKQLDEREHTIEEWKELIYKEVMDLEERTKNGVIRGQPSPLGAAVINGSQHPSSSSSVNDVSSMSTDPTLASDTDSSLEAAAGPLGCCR
Mitogen-activated protein kinase 14, sequence (Q16539 whole entry): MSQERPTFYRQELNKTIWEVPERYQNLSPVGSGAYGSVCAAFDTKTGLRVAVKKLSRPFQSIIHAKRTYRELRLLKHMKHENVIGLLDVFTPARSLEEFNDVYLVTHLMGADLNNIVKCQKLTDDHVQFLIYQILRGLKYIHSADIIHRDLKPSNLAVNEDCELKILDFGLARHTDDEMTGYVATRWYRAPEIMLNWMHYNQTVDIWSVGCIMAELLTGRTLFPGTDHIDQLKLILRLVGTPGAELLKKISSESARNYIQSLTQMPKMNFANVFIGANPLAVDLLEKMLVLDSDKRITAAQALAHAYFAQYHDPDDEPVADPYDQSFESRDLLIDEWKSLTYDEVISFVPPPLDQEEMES
Serine/threonine-protein kinase 26 (Homo sapiens), sequence (Q9P289 2-416 limits assumed): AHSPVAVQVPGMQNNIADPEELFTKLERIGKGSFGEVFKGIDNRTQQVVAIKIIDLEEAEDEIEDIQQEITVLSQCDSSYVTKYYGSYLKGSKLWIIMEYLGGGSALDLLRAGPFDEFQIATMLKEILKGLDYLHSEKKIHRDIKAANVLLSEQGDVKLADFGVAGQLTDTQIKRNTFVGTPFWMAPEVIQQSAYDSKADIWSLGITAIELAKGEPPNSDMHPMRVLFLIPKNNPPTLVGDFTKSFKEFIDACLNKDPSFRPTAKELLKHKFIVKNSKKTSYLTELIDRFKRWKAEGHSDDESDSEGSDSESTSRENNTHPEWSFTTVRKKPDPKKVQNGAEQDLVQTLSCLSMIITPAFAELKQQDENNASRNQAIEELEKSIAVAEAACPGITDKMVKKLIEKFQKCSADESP

With `CCN1CCN(Cc2ccc(NC(=O)c3ccc(C)c(/C=C/c4cnc5[nH]ccc5c4OC)c3)cc2C(F)(F)F)CC1`, the inhibition (in general, the drop in the measured response relative to a control, in per cent) in test [1] was > 98%; in [2], 23.9%; in test [3], 59.4%; in [5], 6.3%; in [6], 20.9%; in [7], 13.5%. The inhibition in [8] was 37.6%; in test [9], 30%; in test [10], 12.9%; in test [11], 10.1%; in test [12], 24.6%; in [13], > 92%. Besides, the inhibition is 2.9% in test [14], -7% in test [15], 8.5% in test [16] and 1.4% in test [17]. Besides, the values for the inhibition at 0.05 µM in test [4] and in test [18] were -14.4% and 29.4%, respectively.
For the compound `CCN1CCN(Cc2ccc(NC(=O)c3ccc(C)c(Oc4ccnc5[nH]ccc45)c3)cc2C(F)(F)F)CC1`, the inhibition is > 98% in test [1]; 50.3% in test [2]; 4.2% in test [3]; 13.7% in test [5]; 15.4% in test [6]; 22.4% in [7]. Also, the inhibition is 8.8% in [8]; 87% in [9]; 2% in [10]; 10.3% in test [11]; 12.9% in [12]; > 92% in [13]. For the same compound, the inhibition was 47.1% in [14], 4.7% in test [15], 2.5% in test [16] and -4.7% in [17]. Further, the inhibition at 0.05 µM in test [4] is 18.9%; in [18], 14.9%.
